{"source": "paper PMC2172834", "about": "(The Journal of Cell Biology, 2003)", "molecules": {"B1": {"name": "Wild-type Bcl-w: prosurvival Bcl-2 family protein, expressed FLAG-tagged (protein)", "chain": "MATPASAPDTRALVADFVGYKLRQKGYVCGAGPGEGPAADPLHQAMRAAGDEFETRFRRTFSDLAAQLHVTPGSAQQRFTQVSDELFQGGPNWGRLVAFFVFGAALCAESVNKEMEPLVGQVQEWMVAYLETQLADWIHSSGGWAEFTALYGDGALEEARRLREGNWASVRTVLTGAVALGALVTVGAFFASK", "modifications": "left off: FLAG, N-terminal, kept"}, "B2": {"name": "BimLΔC27 (recombinant BimL lacking its COOH-terminal hydrophobic 27 amino acids) (domain or fragment, mouse, UniProt O54918-2 1-113, looked up)", "chain": "MAKQPSDVSSECDREGGQLQPAERPPQLRPGAPTSLQTEPQDRSPAPMSCDKSTQTPSPPCQAFNHYLSAMASIRQSQEEPEDLRPEIRIAQELRRIGDEFNETYTRRVFAND"}, "B3": {"name": "BimLΔC27: Purified recombinant BimL lacking its COOH-terminal hydrophobic 27 amino acids (protein)", "chain": "B2 chain", "modifications": "left off: GST, end not stated, state not stated"}, "B4": {"name": "Bcl-w ΔC10 (C29S, A128E), His6-tagged recombinant (domain or fragment, UniProt Q92843 1-183, looked up)", "chain": "MATPASAPDTRALVADFVGYKLRQKGYVSGAGPGEGPAADPLHQAMRAAGDEFETRFRRTFSDLAAQLHVTPGSAQQRFTQVSDELFQGGPNWGRLVAFFVFGAALCAESVNKEMEPLVGQVQEWMVEYLETQLADWIHSSGGWAEFTALYGDGALEEARRLREGNWASVRTVLTGAVALGAL"}}, "key": {"[1]": {"test_system": "endogenous Bcl-w in HeLa cells", "experiment": "Drug-induced membrane association of endogenous Bcl-w, HeLa cells", "type": "cell-based", "details": "24 h, 1.0 μg/ml etoposide (VP16) or 10 nM staurosporine", "method_in_brief": "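HeLa cells were harvested 24 h after 50 Jm−2 UV, 1.0 μg/ml etoposide or 10 nM staurosporine. Lysis was in HMKEE buffer (Hepes pH 7.2) with 250 mM sucrose and 0.025% digitonin, 10 min on ice. Pellet (13,000 rpm, 2 min, 4°C) was solubilised in RIPA. Soluble and pellet fractions were immunoblotted for endogenous Bcl-w.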"}, "[2]": {"test_system": "Bcl-w in FDC-P1 cells", "experiment": "Damage-induced membrane association of Bcl-w, FDC-P1 cells", "type": "cell-based", "method_in_brief": "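FDC-P1 or FD/FLAG–Bcl-w cells were given 100 nM staurosporine, 10 Gy γ irradiation or IL-3 withdrawal, in some runs with 50 μM zVAD.fmk. Cells were lysed in HMKEE/250 mM sucrose/0.025% digitonin for 10 min on ice. Pellet (13,000 rpm, 2 min, 4°C) and soluble fractions were separated. Pellet was RIPA-solubilised, with or without alkali treatment, and immunoblotted for Bcl-w.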"}, "[3]": {"test_system": "FDC-P1 cells", "experiment": "Inhibition of apoptosis / cell survival", "type": "cell-based", "details": "zVAD.fmk with death signals"}, "[4]": {"test_system": "BimEL", "experiment": "Coimmunoprecipitation of Bcl-w constructs with BimEL", "type": "binding", "details": "35S-labeled lysates, 293T cells"}, "[5]": {"target": "B4", "experiment": "SPR"}, "[6]": {"target": "T1, Bcl-w ΔC10 (Homo sapiens, UniProt Q92843, A128E/C29S)", "T1 sequence (Q92843 1-183 C29S/A128E limits assumed)": "B4 chain", "experiment": "Optical biosensor", "type": "binding"}, "[7]": {"target": "T2, L94ABH3, 26-mer Bim BH3 peptide with L94A (mouse, L94A (stands in the printed letters))", "T2 peptide": "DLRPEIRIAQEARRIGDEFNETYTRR", "experiment": "SPR"}}, "data": [{"molecule": "COc1cc([C@@H]2c3cc4c(cc3[C@@H](O[C@@H]3O[C@@H]5CO[C@@H](C)O[C@H]5[C@H](O)[C@H]3O)[C@H]3COC(=O)[C@H]23)OCO4)cc(OC)c1O", "note": "[etoposide]", "values": [{"measurement": "membrane association of endogenous Bcl-w", "setting": "[1]", "value": "Damage signals trigger membrane association of endogenous Bcl-w in HeLa cells"}]}, {"molecule": "CN[C@@H]1C[C@H]2O[C@@](C)([C@@H]1OC)n1c3ccccc3c3c4c(c5c6ccccc6n2c5c31)C(=O)NC4", "note": "[staurosporine]", "values": [{"measurement": "membrane association of endogenous Bcl-w", "setting": "[1]", "value": "Damage signals trigger membrane association of endogenous Bcl-w in HeLa cells"}, {"measurement": "membrane association of endogenous Bcl-w, alkali-resistant", "setting": "[2]; FDC-P1 cells, 100 nM staurosporine", "value": "damage signals induce membrane association resistant to alkali treatment"}]}, {"molecule": "zVAD.fmk", "values": [{"measurement": "delay of cell death", "setting": "[3]", "value": "delayed cell death"}, {"measurement": "recruitment of Bcl-w to the membrane fraction with caspase inhibitor", "setting": "[2]; 50 μM zVAD.fmk plus death signals, FD/FLAG–Bcl-w cells", "value": "Bcl-w was still recruited into the membrane fraction in response to death signals"}]}, {"molecule": "B1", "values": [{"measurement": "binding to BimEL", "setting": "[4]", "value": "interacts avidly with Bim"}]}, {"molecule": "DLRPEIRIAQELRRIGDEFNETYTRR", "note": "[wtBH3, 26-mer peptide spanning the BH3 domain of Bim]", "values": [{"measurement": "binding result", "setting": "[5]", "value": "binds"}]}, {"molecule": "B2", "values": [{"measurement": "binding result", "setting": "[5]", "value": "binds"}]}, {"molecule": "B3", "values": [{"measurement": "binding to Bcl-w", "setting": "[6]", "value": "binds purified Bcl-w with high (nM) affinity"}]}, {"molecule": "B4", "values": [{"measurement": "fold reduction of binding against wtBH3", "setting": "[7]", "value": "> 50", "unit": "fold"}]}]}
